Experimental data from ChEMBL document CHEMBL5715960, “Epigenetic Co-Deregulation of EZH2/TET1 is a Senescence-Countering, Actionable Vulnerability in Triple-Negative Breast Cancer” (Theranostics, 2019).
Activity calls are given as the source filed them. No cut-off for these calls is given here.

Key:
Type in all cases: functional, cell-based
MCF7 [1] = experiment: Effect on human MCF7 cells assessed as increase in TET3 transcription by qRT-PCR analysis
Summary of the method: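 qRT-PCR of TET1, TET2 and TET3 transcripts in breast cancer cells exposed to GSK343 (2 µM unless otherwise indicated), shown relative to DMSO-treated cells. Mean ± SD, triplicate unless stated.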

MDA-MB-231 [2] = experiment: Upregulation of TP53 gene in human MDA-MB-231 cells at 2 uM by qRT-PCR analysis
Summary of the method: (§1)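 Relative transcript levels measured by qRT-PCR in cells treated with 2 µM inhibitor, normalised to DMSO-treated control cells. Triplicate experiments unless stated otherwise; mean ± SD reported; unpaired two-tailed Student's t-test at p < 0.05.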

MDA-MB-436 [3] = experiment: Antiproliferative activity against human MDA-MB-436 cells at 0.5 to 2 uM for 2 days by Guava viacount assay; conditions: dose 0.5-2 µM, time 2.0 day
Summary of the method: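 Cells plated at 2 × 10^4 (24-well) or 1 × 10^5 (12-well), exposed to a range of GSK343 concentrations for 2 days against DMSO solvent control; cell number and viability read by Guava ViaCount flow cytometry, relative to DMSO. Triplicate; mean ± SD.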

BT-474 = experiment: Upregulation of CDKN1A gene in human BT-474 cells at 2 uM by qRT-PCR analysis; summary of the method: as §1
MDA-MB-231 [4] = experiment: Effect on […] in human MDA-MB-231 cells assessed as repression in TET1 promoter H3K27me3 by ChiP-qPCR analysis
Summary of the method: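 Cells treated with GSK343 or DMSO; chromatin immunoprecipitated with anti-EZH2 or anti-H3K27me3 antibody and quantified by qPCR with primers for the TET1 promoter; input as internal control, IgG as negative control.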

MDA-MB-231 [5] = experiment: Effect on human MDA-MB-231 cells expressing shTET1 assessed as reduction in cyclinA by immunoblot analysis
MDA-MB-436 [6] = experiment: Effect on human MDA-MB-436 cells assessed as apoptotic phenotype by measuring increase in p53 expression level at 2 uM in presence of adriamycin by immunoblot analysis
Summary of the method: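 Immunoblot of cell lysates after 0.05 µg/ml adriamycin alone, with 2 µM GSK343, or DMSO. α-Tubulin and total H3 used as loading controls.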

MCF7 [7] = experiment: Effect on human MCF7 cells assessed as increase in TET1 level at 2 uM in presence of adriamycin by immunoblot analysis
Summary of the method: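 Immunoblot of MDA-MB-231 and MCF7 lysates after 0.005 µg/ml adriamycin with or without 2 µM GSK343, or DMSO. α-Tubulin and total H3 used as loading controls.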

`CCCc1cc(C)[nH]c(=O)c1CNC(=O)c1cc(-c2ccnc(N3CCN(C)CC3)c2)cc2c1cnn2C(C)C` was tested, and the Activity (MCF7 [1]) was “inactive”, the Activity (MDA-MB-231 [2]) was “Active” and the Activity (MDA-MB-436 [3]) was “Active”. For the same compound, the Activity (BT-474) was “inactive”, the Activity (MDA-MB-231 [4]) was “Active” and the Activity (MDA-MB-231 [5]) was “inactive”. The Activity (MDA-MB-436 [6]) was “Active” and the Activity (MCF7 [7]) was “inactive”.
